Assays:
[1] = molecular target: T1, Protein mono-ADP-ribosyltransferase PARP10 (Homo sapiens, UniProt Q53GL7); assay: (§1) Inhibition of N-terminal FLAG-tagged and C-terminal strep-tagged human PARP10 (805 to 1025 residues) expressed in baculovirus infected Sf9 cells assessed as reduction in NAD+-dependent ADP ribosylation using histone as substrate incubated for 1 hr in presence of biotinylated NAD+ and activated DNA by chemiluminescence based microplate reader assay
T1 sequence (Q53GL7 whole entry): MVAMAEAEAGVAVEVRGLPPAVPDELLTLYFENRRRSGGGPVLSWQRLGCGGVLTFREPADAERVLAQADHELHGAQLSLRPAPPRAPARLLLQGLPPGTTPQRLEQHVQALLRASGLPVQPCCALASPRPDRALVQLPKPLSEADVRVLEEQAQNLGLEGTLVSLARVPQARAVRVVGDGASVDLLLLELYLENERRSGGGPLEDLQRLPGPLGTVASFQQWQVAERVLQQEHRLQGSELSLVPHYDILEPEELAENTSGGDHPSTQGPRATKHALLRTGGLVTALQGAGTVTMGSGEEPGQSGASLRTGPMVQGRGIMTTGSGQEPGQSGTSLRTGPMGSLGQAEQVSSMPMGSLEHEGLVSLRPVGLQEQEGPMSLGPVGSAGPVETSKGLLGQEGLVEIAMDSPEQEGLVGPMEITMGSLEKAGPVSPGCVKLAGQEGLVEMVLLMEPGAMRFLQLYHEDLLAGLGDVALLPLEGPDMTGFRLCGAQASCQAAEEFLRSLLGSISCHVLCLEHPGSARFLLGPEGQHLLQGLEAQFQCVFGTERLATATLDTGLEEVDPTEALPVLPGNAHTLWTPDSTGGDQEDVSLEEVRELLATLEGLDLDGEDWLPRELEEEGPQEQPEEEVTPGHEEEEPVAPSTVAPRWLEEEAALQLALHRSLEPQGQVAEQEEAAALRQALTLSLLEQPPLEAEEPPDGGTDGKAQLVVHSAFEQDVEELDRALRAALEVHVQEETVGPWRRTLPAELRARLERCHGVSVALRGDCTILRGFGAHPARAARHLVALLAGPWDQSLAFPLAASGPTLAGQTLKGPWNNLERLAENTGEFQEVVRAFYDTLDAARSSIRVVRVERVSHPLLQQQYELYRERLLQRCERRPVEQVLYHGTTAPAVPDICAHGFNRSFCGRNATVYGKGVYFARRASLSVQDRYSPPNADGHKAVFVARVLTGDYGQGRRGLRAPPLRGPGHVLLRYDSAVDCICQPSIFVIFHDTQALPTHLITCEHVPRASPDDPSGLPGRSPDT
How it was run: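 The IC50 was derived from a concentration-dependent inhibition curve for PARP10 in the histone ADP-ribosylation assay.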

[2] = molecular target: Poly [ADP-ribose] polymerase 2 (Homo sapiens) (UniProt Q9UGN5); assay: as §1, with “GST tagged” for “FLAG-tagged and C-terminal strep-tagged”, “PARP2 (2” for “PARP10 (805”, “583” for “1025”, “substrate at 10 uM” for “substrate”, “assay relative to control” for “assay”
[3] = molecular target: Protein mono-ADP-ribosyltransferase PARP6 (Homo sapiens) (UniProt Q2NL67); assay: (§2) Inhibition of N-terminal GST tagged full length human PARP6 expressed in baculovirus infected Sf9 cells assessed as reduction in NAD+-dependent ADP ribosylation using histone as substrate at 10 uM incubated for 1 hr in presence of biotinylated NAD+ and activated DNA by chemiluminescence based microplate reader assay relative to control
[4] = molecular target: T2, Protein mono-ADP-ribosyltransferase PARP8 (Homo sapiens) (UniProt Q8N3A8); assay: Inhibition of PARP8 (unknown origin) assessed as reduction in NAD+-dependent ADP ribosylation using histone as substrate at 10 uM incubated for 1 hr in presence of biotinylated NAD+ and activated DNA by chemiluminescence based microplate reader assay relative to control
T2 sequence (whole entry): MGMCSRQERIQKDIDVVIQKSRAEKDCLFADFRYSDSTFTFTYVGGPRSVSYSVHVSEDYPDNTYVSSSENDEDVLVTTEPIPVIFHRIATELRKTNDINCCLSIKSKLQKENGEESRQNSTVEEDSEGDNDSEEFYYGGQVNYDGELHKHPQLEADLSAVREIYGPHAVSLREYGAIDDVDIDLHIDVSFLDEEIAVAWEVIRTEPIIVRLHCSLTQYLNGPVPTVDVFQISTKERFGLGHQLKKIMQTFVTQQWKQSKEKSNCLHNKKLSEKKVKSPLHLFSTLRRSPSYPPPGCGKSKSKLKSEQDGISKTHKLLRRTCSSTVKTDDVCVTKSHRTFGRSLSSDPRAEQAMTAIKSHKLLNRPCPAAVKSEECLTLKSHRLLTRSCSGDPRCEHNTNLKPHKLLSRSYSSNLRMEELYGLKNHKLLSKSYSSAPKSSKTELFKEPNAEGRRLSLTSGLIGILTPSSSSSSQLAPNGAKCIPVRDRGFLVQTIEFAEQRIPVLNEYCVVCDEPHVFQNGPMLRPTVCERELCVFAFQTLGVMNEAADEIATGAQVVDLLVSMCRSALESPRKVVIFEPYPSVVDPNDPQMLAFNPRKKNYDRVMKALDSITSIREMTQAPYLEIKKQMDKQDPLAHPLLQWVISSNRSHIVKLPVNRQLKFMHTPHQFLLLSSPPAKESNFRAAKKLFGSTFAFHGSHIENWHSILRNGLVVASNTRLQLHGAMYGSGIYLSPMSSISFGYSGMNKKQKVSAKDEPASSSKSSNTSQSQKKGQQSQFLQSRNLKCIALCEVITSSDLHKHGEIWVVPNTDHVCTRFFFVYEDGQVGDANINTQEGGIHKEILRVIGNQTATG

[5] = molecular target: T3, Protein mono-ADP-ribosyltransferase PARP12 (Homo sapiens) (UniProt Q9H0J9); assay: as §2, with “His-GST” for “GST”, “tagged” for “tagged full length”, “PARP12 (500 to 701 residues)” for “PARP6”
T3 sequence (whole entry): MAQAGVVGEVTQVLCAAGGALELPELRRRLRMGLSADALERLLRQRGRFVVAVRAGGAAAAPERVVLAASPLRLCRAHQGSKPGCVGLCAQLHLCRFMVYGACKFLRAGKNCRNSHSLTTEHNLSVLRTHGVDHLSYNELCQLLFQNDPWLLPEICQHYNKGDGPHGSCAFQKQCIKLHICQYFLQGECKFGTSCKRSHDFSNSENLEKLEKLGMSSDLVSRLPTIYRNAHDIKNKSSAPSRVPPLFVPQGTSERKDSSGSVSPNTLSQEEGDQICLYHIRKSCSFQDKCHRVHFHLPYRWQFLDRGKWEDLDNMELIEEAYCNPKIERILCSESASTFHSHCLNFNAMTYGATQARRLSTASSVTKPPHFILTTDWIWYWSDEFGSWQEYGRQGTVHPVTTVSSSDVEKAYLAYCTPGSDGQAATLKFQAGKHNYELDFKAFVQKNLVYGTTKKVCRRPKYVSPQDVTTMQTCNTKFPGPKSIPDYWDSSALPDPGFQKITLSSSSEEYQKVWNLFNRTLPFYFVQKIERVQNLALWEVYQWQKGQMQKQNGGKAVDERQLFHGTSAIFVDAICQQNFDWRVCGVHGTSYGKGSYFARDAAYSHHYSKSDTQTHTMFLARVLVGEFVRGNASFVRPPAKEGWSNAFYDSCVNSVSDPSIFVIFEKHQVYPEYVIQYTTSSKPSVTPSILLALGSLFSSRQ

Poly [ADP-ribose] polymerase 2 (Homo sapiens), sequence (Q9UGN5 whole entry): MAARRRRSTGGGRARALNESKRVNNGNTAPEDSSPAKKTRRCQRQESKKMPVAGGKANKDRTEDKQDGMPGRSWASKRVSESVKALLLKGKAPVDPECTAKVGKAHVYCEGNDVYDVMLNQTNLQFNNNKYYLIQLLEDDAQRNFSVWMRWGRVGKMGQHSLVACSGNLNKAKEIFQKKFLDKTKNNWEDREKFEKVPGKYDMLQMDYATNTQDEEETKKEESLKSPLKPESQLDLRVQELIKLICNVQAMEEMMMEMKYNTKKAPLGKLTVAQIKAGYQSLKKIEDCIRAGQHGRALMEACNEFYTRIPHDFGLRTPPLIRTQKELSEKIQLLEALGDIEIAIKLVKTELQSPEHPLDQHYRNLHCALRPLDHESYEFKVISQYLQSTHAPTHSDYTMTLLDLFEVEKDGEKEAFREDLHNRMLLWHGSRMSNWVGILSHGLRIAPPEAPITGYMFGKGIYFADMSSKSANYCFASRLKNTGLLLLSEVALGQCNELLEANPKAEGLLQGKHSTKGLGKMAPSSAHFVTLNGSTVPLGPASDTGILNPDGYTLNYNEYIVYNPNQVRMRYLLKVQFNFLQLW
Protein mono-ADP-ribosyltransferase PARP6 (Homo sapiens), sequence (Q2NL67 whole entry): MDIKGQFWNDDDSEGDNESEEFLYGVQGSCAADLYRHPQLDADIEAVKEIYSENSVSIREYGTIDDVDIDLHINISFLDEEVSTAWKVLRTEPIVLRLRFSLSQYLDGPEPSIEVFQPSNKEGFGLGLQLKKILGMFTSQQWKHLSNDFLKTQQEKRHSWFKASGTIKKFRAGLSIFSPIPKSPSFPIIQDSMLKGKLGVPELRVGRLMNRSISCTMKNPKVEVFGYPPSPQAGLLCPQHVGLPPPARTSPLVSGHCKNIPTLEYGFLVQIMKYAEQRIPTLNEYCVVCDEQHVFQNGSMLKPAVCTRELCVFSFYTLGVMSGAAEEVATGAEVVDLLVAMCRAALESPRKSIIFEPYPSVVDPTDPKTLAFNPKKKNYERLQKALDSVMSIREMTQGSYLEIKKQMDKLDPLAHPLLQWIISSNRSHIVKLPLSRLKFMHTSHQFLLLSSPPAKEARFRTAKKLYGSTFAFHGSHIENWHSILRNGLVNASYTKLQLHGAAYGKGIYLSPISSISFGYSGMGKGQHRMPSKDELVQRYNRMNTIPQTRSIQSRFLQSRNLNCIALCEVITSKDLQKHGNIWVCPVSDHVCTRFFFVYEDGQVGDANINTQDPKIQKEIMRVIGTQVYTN

IC50 [1] | inhibition [2] | inhibition [3] | inhibition [4] | inhibition [5] | Compound
3.9 µM | 100% | 0% | 5% | 16% | CC1(CNC(=O)COc2cccc3c2CCCC3=O)CCN(C(=O)CCc2nc3ccccc3[nH]c2=O)CC1
6 µM | < 25% | < 25% | < 25% | < 25% | CNC(=O)[C@H](CNC(=O)CCc1nc2ccccc2[nH]c1=O)NC(=O)c1ccc2c(c1)CCCC2=O

Reference: ChEMBL document CHEMBL4699460, “Integrating DNA-encoded chemical libraries with virtual combinatorial library screening: Optimizing a PARP10 inhibitor” (Bioorg Med Chem Lett, 2020)
